We go through six molecules from publication PMC8137654 (Bioconjugate chemistry, 2021).

“Also recorded” adds a separate entry of the source. Non-standard residues stand in square brackets, D forms with d. Residues, ends and D or L forms follow the SMILES beside them. ξ: configuration not given here. *: point of attachment. X1 = COc1cc(N=Nc2ccccc2[N+](=O)[O-])c(C)cc1N=Nc1ccc(N(C)CCCC(=O)*)cc1; X2 = O=C(O)c1cc(C(=O)*)ccc1-c1c2ccc(=O)cc-2oc2cc(O)ccc12; X3 = O=P(O)(O)C(O)(CCN*)P(=O)(O)O; ξH = NC(Cc1c[nH]cn1)C(=O)O; ξQ = NC(=O)CCC(N)C(=O)O; ξP = O=C(O)C1CCCN1; βAla = NCCC(=O)O

The target of data set [1] is T1, Ctsk (Homo sapiens, UniProt P43235).
T1 sequence (P43235 115-329): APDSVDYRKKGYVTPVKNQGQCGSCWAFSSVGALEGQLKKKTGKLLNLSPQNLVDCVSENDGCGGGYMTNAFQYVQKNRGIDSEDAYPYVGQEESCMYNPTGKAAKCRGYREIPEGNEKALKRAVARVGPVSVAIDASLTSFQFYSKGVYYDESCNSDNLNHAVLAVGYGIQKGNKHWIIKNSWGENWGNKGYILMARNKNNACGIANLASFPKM
Nature of the data set: Kinetics of Ctsk-catalyzed OFS-1 activation in solution. It counts as biochemical.

Data set [2] can be described thus: OFS-1 fluorescence in water without enzyme. It counts as physicochemical. The following applies: 10 μM OFS-1 in water, 48 h, 37 °C.
For data set [3], the target named is T1, Ctsk. It counts as biochemical. The gist of the method:
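Probe kept in solution at pH 7 with 20 nM initial human Ctsk. Ctsk inhibitor added to the assay mixture at 0, 1, 5, 10, 30, 50 or 100 nM (n = 3). Fluorescence followed over time through a 2 h incubation, with an enzyme-free control.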

Data set [4] concerns the target T1, Ctsk. Nature of the data set: Ctsk-induced fluorogenesis of OFS-1 pre-adsorbed on HAp with/without odanacatib. It counts as biochemical. The following applies: HAp treated overnight with 0.5 μM OFS-1 in 50 mM acetate pH 5.5, washed; 20 nM Ctsk, 37 °C, 2 h. The gist of the method:
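[…] (HAp)-coated polystyrene wells soaked overnight in probe in acetate buffer, then washed repeatedly with water to remove unbound probe. Wells covered with human Ctsk, with Ctsk inhibitor at 0, 1, 5, 10, 30, 50 or 100 nM (n = 3). Fluorescence read at 1 min intervals in a plate reader at 37 °C.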

The test system of data set [5] is human osteoclasts. Briefly: Activation of OFS-1 adsorbed on HAp by resorbing human osteoclasts. The class given is cell-based. The gist of the method: (§1)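 HAp […]-coated polystyrene wells were pre-treated with 5.0 μM OFS-1 and washed with PBS. They were then seeded with human osteoclasts, alone or co-cultured with RPMI-8226-Luc myeloma cells, with or without 30 nM odanacatib. Wells were imaged by bright-field and fluorescence microscopy (time-lapse video) for 24 h at 37 °C to record resorption pits and probe fluorescence.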

For data set [6], the system named is osteoclasts co-cultured with RPMI-8226-Luc human multiple myeloma cells. Nature of the data set: Activation of OFS-1 on HAp by osteoclasts co-cultured with RPMI-8226-Luc cells. The class given is cell-based. The gist of the method: as §1
Data set [7] concerns RPMI-8226-Luc human multiple myeloma cells engrafted in NSG/BLT humanized mice. Briefly: In vivo fluorescence imaging of multiple myeloma-induced osteolysis. Also noted: species or system mouse. The gist of the method:
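NSG mice were co-grafted with human CD34+ hematopoietic stem cells, liver and thymus and irradiated (NSG/BLT). RPMI-8226-Luc cells (15×10^6 per mouse, 100 μL) were given by tail vein; controls received vehicle. Seven days later, 100 μL of 50 μM OFS-1 was injected retro-orbitally. In vivo fluorescence and bioluminescence imaging was done 3, 4 and 5 wk after cell injection, plus ex vivo micro-CT. Control n = 1, myeloma mice n = 3.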

The nature of data set [8]: Adsorption on hydroxyapatite and bone mineral.
For data set [9] the following is noted: ref [14]; cited from earlier work.
The target of data set [10] is T1, Ctsk. The following applies: reported value; ref [25]; cited from earlier work.
The target in data set [11] is T1, Ctsk. The conditions noted are these: cited from earlier work.

`COc1cc(N=Nc2ccccc2[N+](=O)[O-])c(C)cc1N=Nc1ccc(N(C)CCCC(=O)NCC(=O)NC(Cc2c[nH]cn2)C(=O)N2CCCC2C(=O)NCC(=O)NCC(=O)N2CCCC2C(=O)NC(CCC(N)=O)C(=O)NCC(=O)NCCC(=O)N[C@@H](CCCCNC(=O)c2ccc(-c3c4ccc(=O)cc-4oc4cc(O)ccc34)c(C(=O)O)c2)C(=O)NCCC(O)(P(=O)(O)O)P(=O)(O)O)cc1` (stereo partly drawn) [OFS-1] (X1-G[ξH][ξP]GG[ξP][ξQ]G[βAla]K(X2)-X3): in [1] (25 nM human Ctsk, 50 mM sodium acetate pH 5.5, 2.5 mM EDTA, 1 mM DTT, 37 °C, Supplementary Figure S3), the “dependence of fluorescence intensity on OFS-1 concentration” value was “depended linearly on the OFS-1 concentration up to 1 μM”. The “catalytic efficiency (kcat/Km)” value in [1] (Ctsk 2.5 nM (Fig. 2), 50 mM NaOAc pH 5.5, 37 °C) is 0.97 × 10^5 M-^1 s-^1. Besides, the “fluorescence on exposure to Ctsk” value in data set [1] (Ctsk 2.5–20 nM, in solution or pre-adsorbed on HAp) is on record as “strong fluorescence”. The “cleavage efficiency relative to Abz-HPGGPQ-EDN2Ph (less efficient)” value in data set [1] (OFS-1 vs literature value of Abz-HPGGPQ-EDN2Ph, ref [25] for the comparator) is “only fourfold less efficiently”. The “extrinsic fluorescence in water without enzyme” value in data set [2] was “virtually undetectable”. In addition, the “time-course of OFS-1 fluorescent activity” value in data set [3] (OFS-1 0.5 μM, 20 nM Ctsk, in solution, pH 7) was “fluorescent activity was immediately observed within 10 min and reached a plateau thereafter”. In [3] (control lacking enzyme, 2 h incubation), the “OFS-1 fluorescence without enzyme” value is listed as “essentially unchanged”. For the same molecule, the “Ctsk-dependent fluorescence of HAp-adsorbed OFS-1” value in data set [4] is “time-course increase of fluorescent intensity; also recorded: Bright Ctsk-dependent fluorescence was again observed”. Also, the “OFS-1 fluorescence without osteoclasts” value in data set [5] (control wells, 5.0 μM OFS-1, not seeded with osteoclasts) is “not significantly fluorescent”. In addition, the “OFS-1 fluorescent signal in co-culture” value in [6] (OFS-1 5.0 μM pre-treated HAp wells, osteoclasts + RPMI-8226-Luc) is listed as “robust activation of OFS-1 fluorescent signals”. The “OFS-1 fluorescent signal compared to solitary osteoclasts” value in [6] (osteoclasts + RPMI-8226-Luc vs solitary osteoclasts) was “increased by RPMI-8226-Luc cells”. For the same molecule, the “time from which distinct in vivo fluorescent signal was detected” value in data set [7] (100 μL of 50 μM OFS-1 retro-orbital, weeks after RPMI-8226-Luc cell injection) turned out to be 4 wk. The “detection relative to myeloma cell luminescence” value in [7] (NSG/BLT humanized mice injected with RPMI-8226-Luc cells) was “before the co-localized luminescence of the myeloma cells could be detected”. For the same molecule, the “in vivo OFS-1 signal relative to tumor site / osteolysis lesions” value in [7] (another mouse, cervical area, post-mortem micro-CT) is given as “extensive osteolysis lesions (arrows), which corresponded to the sentinel OFS-1 signal; also recorded: a strong fluorescent signal was detected at (and extending beyond) the bioluminescent tumor site”. Moreover, the “in vivo OFS-1 signal in control animals” value in data set [7] (physiological level of bone resorption, control n = 1) is listed as “did not show the OFS-1 signal”. The “adsorption on HAp and bone mineral” value in data set [8] was “avidly adsorbed by hydroxyapatite (HAp) and bone mineral surfaces; also recorded: strongly and specifically binds to bone surfaces”.
With `NCCCC(O)(P(=O)(O)O)P(=O)(O)O` [alendronate], in data set [9], the bone-affinity result is given as “high bone-affinity”.
Take `CC(C)(F)C[C@H](N[C@@H](c1ccc(-c2ccc(S(C)(=O)=O)cc2)cc1)C(F)(F)F)C(=O)NC1(C#N)CC1` [odanacatib]: the “pit formation by osteoclasts with odanacatib” value in data set [5] (30 nM odanacatib) was “pit formation was again observed”. Further, the “osteoclast-induced OFS-1 fluorescence with odanacatib” value in [5] (30 nM odanacatib (Figure S9)) is recorded as “fluorescence was suppressed”. In data set [6] (30 nM odanacatib), the “OFS-1 fluorescent signal in co-culture with odanacatib” value is reported as “effectively inhibited”.
In the case of `NCCC(O)(P(=O)(O)O)P(=O)(O)O` [pamidronate], in data set [9], the bone-affinity entry is “high bone-affinity”.
In the case of Abz-HPGGPQ-EDN2Ph, the catalytic efficiency in data set [10] is 426000 M⁻¹ s⁻¹.
As to HPGGPQ, the “cleavage by Ctsk” value in data set [11] (ref [24]) is listed as “selectively cleaved by Ctsk”. In data set [11] (well-established cleavage site, no reference at this place), the “Ctsk cleavage site (original peptide)” value is listed as “Gly-Gly bond”.
